In brackets after ≈: the same amount, converted by molar mass. Activity calls are given as the source filed them. No cut-off for these calls is given here.
Columns and labels:
[1] = target: T1, Proteasome Macropain subunit MB1 (Homo sapiens, UniProt P28074); assay: Inhibition of 20S proteosome beta 5 in human MOLT4 cells by ELISA; format: cell-based
T1 sequence (P28074 whole entry): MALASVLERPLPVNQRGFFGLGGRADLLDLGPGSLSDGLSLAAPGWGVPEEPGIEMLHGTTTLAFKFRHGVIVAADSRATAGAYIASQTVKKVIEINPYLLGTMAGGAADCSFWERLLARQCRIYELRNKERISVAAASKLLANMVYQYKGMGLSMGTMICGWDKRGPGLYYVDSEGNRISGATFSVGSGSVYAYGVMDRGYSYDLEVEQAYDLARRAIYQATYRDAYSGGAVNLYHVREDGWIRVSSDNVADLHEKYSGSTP

[2] = target: T2, Proteasome subunit beta type-9 (Mus musculus, UniProt P28076); assay: Inhibition of LMP2 in mouse A20 cells by ELISA; format: cell-based
T2 sequence (P28076 whole entry): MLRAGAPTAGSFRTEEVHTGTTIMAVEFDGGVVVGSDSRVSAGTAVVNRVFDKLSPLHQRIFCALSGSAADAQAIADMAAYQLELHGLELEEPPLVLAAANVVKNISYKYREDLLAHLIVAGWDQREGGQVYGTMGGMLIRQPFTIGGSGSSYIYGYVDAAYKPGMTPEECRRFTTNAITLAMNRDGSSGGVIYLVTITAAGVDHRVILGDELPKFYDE
In short: (§1)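 Mouse A20 B-cell lymphoma cell lysate (1 mg/mL, hypotonic 20 mM Tris pH 8, 5 mM EDTA) treated with serially diluted compound for 1 h at 25 °C. Then 5 μM biotinylated active-site probe for 2 h at 25 °C, guanidine denaturation and streptavidin bead capture. Subunit-specific antibody and HRP chemiluminescence, signal normalized to protein, IC50 from percent activity versus DMSO controls.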

[3] = target: T3, Proteasome subunit beta type-9 (Homo sapiens, UniProt P28065); assay: Inhibition of LMP2 in human MOLT4 cells by ELISA; format: cell-based
T3 sequence (P28065 whole entry): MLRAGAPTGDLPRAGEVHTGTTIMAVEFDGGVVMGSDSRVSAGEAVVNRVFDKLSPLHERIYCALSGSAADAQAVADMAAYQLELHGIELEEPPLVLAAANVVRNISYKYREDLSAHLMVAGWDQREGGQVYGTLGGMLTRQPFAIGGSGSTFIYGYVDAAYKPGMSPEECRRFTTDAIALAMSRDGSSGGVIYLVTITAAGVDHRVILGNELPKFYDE

[4] = target: T4, Proteasome subunit beta type-8 (Mus musculus, UniProt P28063); assay: Inhibition of LMP7 in mouse A20 cells by ELISA; format: cell-based; in short: as §1
T4 sequence (P28063 whole entry): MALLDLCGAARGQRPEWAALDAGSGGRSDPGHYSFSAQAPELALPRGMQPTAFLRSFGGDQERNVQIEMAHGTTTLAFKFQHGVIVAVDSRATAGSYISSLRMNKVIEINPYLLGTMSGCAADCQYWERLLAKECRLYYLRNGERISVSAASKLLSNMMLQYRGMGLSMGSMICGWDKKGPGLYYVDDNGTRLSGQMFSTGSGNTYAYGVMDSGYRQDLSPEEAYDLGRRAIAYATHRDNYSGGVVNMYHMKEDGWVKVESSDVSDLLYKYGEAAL

[5] = target: T5, Proteasome subunit beta type-10 (Mus musculus, UniProt O35955); assay: Inhibition of MECL1 in mouse A20 cells by ELISA; format: cell-based; in short: as §1
T5 sequence (O35955 whole entry): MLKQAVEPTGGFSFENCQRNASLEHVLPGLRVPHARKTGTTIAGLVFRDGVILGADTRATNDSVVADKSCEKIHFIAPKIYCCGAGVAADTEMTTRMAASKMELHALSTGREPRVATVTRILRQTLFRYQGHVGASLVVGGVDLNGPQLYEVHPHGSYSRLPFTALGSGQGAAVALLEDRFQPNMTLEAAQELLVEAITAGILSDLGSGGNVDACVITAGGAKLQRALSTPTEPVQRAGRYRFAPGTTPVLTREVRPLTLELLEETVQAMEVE

[6] = target: T6, Proteasome subunit beta type-10 (Homo sapiens, UniProt P40306); assay: Inhibition of MECL1 in human MOLT4 cells by ELISA; format: cell-based
T6 sequence (P40306 whole entry): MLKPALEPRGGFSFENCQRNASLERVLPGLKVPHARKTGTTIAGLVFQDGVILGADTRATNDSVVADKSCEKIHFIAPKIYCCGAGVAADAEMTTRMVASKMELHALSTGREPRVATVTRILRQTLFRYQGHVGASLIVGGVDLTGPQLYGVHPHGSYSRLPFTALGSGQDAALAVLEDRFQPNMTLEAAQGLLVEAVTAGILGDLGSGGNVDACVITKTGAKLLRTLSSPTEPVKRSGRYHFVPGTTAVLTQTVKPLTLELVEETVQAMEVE

[7] = target: Proteasome subunit beta type-2 (Mus musculus, UniProt Q9R1P3); assay: Inhibition of 20S proteosome beta 2 in mouse A20 cells by ELISA; format: cell-based
Proteasome subunit beta type-2, sequence (Q9R1P3 whole entry): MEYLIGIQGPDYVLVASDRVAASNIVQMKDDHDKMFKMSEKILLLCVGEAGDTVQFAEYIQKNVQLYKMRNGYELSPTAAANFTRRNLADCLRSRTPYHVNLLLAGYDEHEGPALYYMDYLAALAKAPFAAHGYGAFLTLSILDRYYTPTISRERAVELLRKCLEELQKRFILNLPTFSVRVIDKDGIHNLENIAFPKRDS

[8] = target: T7, Proteasome subunit beta type-8 (Homo sapiens, UniProt P28062); assay: Inhibition of LMP7 in human MOLT4 cells by ELISA; format: cell-based
T7 sequence (P28062 whole entry): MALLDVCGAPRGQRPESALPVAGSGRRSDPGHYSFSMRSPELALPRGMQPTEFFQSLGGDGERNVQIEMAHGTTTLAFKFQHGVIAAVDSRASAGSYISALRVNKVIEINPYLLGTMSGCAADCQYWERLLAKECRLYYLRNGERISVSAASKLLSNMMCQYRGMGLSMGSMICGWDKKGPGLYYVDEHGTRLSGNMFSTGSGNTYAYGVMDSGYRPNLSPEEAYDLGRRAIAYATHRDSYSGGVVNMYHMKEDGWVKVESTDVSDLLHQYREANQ

[9] = target: T8, Proteasome subunit beta type-5 (Mus musculus, UniProt O55234); assay: Inhibition of 20S proteosome beta 5 in mouse A20 cells by ELISA; format: cell-based
T8 sequence (O55234 whole entry): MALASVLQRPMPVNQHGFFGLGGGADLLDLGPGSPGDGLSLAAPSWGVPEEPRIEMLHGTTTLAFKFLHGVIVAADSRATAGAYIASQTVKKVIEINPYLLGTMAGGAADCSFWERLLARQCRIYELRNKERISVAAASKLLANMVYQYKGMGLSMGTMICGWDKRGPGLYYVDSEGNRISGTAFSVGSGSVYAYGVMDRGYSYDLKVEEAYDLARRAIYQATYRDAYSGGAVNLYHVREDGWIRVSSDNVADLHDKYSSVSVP

[10] = Half life in Sprague-Dawley rat at 2 to 9 mg/kg, iv administered as bolus dose by LC/MS-MS analysis; format: ADME, organism-based; settings: in vivo
[11] = Solubility of the compound in phosphate buffer at pH 7.2 at 10 mg/ml after 24 hrs by HPLC-UV method; format: physicochemical
In short: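 Compound shaken at a target 10 mg/mL in 50 mM potassium phosphate buffer for 24 h at 25 °C, then centrifuged at 15 000 rpm for 15 min. Supernatant diluted 100-fold in DMSO and quantified by HPLC-UV (220/254/280 nm) against a three-level DMSO standard curve, in duplicate.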

[12] = tested on: PBMC; assay: Antiinflammatory activity in human PBMC assessed as reduction in anti-CD3/CD28 antibody-stimulated IFN-gamma expression at 250 nM preincubated for 1 hr followed by anti-CD3/CD28 antibody stimulation measured after 24 hrs by ELISA; format: functional, cell-based
In short: (§2)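 Healthy-donor PBMC, thawed from cryopreservation, 250 000 cells/well in RPMI 1640/5% FBS. Pretreated 1 h at 37 °C with compound alone or combined (0.1% DMSO final), washed 4 times, then stimulated 24 h with anti-CD3 and anti-CD28 antibodies. TNFα and IFNγ in supernatants by electrochemiluminescent ELISA; expressed relative to DMSO-treated controls (n = 6).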

[13] = target: T9, Proteasome subunit beta type-9 (Homo sapiens) (UniProt P28065); assay: Inhibition of LMP2 in human PBMC at 250 nM by ELISA
T9 sequence (whole entry): T3 sequence (P28065 whole entry)
In short: (§3)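 Cryopreserved healthy-donor human PBMC in RPMI 1640 with 5% heat-inactivated FBS, exposed to compound (0.1% DMSO final) for 1 h at 37 °C, 5% CO2, then washed. Subunit-specific active-site occupancy read by ProCISE: biotinylated active-site probe binding, denaturation, streptavidin capture, subunit-specific antibody and HRP chemiluminescence. Signal normalized to protein and expressed relative to DMSO controls.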

[14] = tested on: PBMC; assay: Antiinflammatory activity in human PBMC assessed as reduction in LPS-stimulated IL-6 expression at 250 nM preincubated for 1 hr followed by LPS stimulation measured after 24 hrs by ELISA; format: functional, cell-based
In short: (§4)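 Cryopreserved healthy-donor PBMC in RPMI 1640 with 5% heat-inactivated FBS, 250 000 cells/well. Compound (0.1% DMSO final) for 1 h at 37 °C, 5% CO2, then 4 washes with medium. Stimulated with 1 μg/mL LPS for 24 h; supernatant TNFα, IL-6 and IL-12/23p40 by electrochemiluminescent immunoassay. Mean level relative to DMSO controls, n = 6.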

[15] = target: T10, Proteasome subunit beta type-8 (Homo sapiens) (UniProt P28062); assay: Inhibition of LMP7 in human PBMC at 250 nM by ELISA; in short: as §3
T10 sequence (whole entry): T7 sequence (P28062 whole entry)

[16] = tested on: PBMC; assay: Antiinflammatory activity in human PBMC assessed as reduction in LPS-stimulated TNF-alpha expression at 250 nM preincubated for 1 hr followed by LPS stimulation measured after 24 hrs by ELISA; format: functional, cell-based; in short: as §4
[17] = tested on: PBMC; assay: Antiinflammatory activity in human PBMC assessed as reduction in anti-CD3/CD28 antibody-stimulated TNF-alpha expression at 250 nM preincubated for 1 hr followed by anti-CD3/CD28 antibody stimulation measured after 24 hrs by ELISA; format: functional, cell-based; in short: as §2
[18] = tested on: PBMC; assay: Antiinflammatory activity in human PBMC assessed as reduction in LPS-stimulated p40 subunit of […] expression at 250 nM preincubated for 1 hr followed by LPS stimulation measured after 24 hrs by ELISA; format: functional, cell-based; in short: as §4

| Compound | IC50 [1] | IC50 [2] | IC50 [3] | IC50 [4] | IC50 [6] | IC50 [8] | IC50 [9] | solubility at 24 h [11] | further results |
| --- | --- | --- | --- | --- | --- | --- | --- | --- | --- |
| CC(C)C[C@H](NC(=O)CN1CCCCCC1)C(=O)N[C@@H](Cc1ccccc1)C(=O)N[C@@H](Cc1ccccc1)C(=O)[C@@]1(C)CO1 | 39 nM | 415 nM | 415 nM | 56 nM | 97 nM | 49 nM | 38 nM | – | IC50 [5]: 159 nM; IC50 [7]: 141 nM |
| CC(C)C[C@H](NC(=O)[C@H](CCc1ccccc1)NC(=O)CN1CCOCC1)C(=O)N[C@@H](Cc1ccccc1)C(=O)N[C@@H](CC(C)C)C(=O)[C@@]1(C)CO1 [CARFILZOMIB] | – | – | – | – | – | – | – | – | half-life [10]: < 15 min |
| CC1=C(C(=O)N[C@@H](C)C(=O)N[C@@H](Cc2c[nH]c3ccccc23)C(=O)N[C@@H](Cc2ccccc2)C(=O)[C@@]2(C)CO2)Cc2ccccc21 | 54 nM | – | – | 50 nM | – | 38 nM | 47 nM | 1.85 µg/mL (≈ 2.99 µM) | – |
| COc1ccc(C[C@H](NC(=O)[C@H](C)NC(=O)CN2CCOCC2)C(=O)N[C@@H](Cc2ccccc2)C(=O)[C@@]2(C)CO2)cc1 | – | 328 nM | – | 98 nM | – | – | 401 nM | < 0.5 µg/mL | Activity [12]: Active; inhibition [13]: Active; Activity [14]: Active; inhibition [15]: Active; IC50 [5]: 699 nM; Activity [16]: Active; Activity [17]: Active; inhibition [18]: Active |
| COc1ccc(C[C@H](NC(=O)[C@@H](C)NC(=O)[C@H]2CC[C@H](O)CC2)C(=O)N[C@@H](CC2CCC2)C(=O)[C@@]2(C)CO2)cc1 | – | – | – | 556 nM | – | – | 6810 nM | 979 µg/mL (≈ 1760 µM) | – |
| COc1ccc(C[C@H](NC(=O)[C@@H](C)NC(=O)C2=C(C)c3ccccc3C2)C(=O)N[C@@H](Cc2ccccc2)C(=O)[C@@]2(C)CO2)cc1 | 3620 nM | – | – | 764 nM | – | 76 nM | 2340 nM | 1.4 µg/mL (≈ 2.3 µM) | – |
| COc1ccc(C[C@H](NC(=O)[C@@H](C)NC(=O)[C@H]2CC[C@H](O)CC2)C(=O)N[C@@H](Cc2ccccc2)C(=O)[C@@]2(C)CO2)cc1 | 782 nM | – | 3530 nM | 262 nM | > 25000 nM | 23 nM | 507 nM | 240 µg/mL (≈ 414 µM) | – |
| COc1ccc(C[C@H](NC(=O)[C@H](C)NC(=O)CN2CCOCC2)C(=O)N[C@@H](CC2=CCCC2)C(=O)[C@@]2(C)CO2)cc1 | – | – | 223 nM | 110 nM | – | – | 694 nM | 2730 µg/mL (≈ 4790 µM) | – |
| CC1=C(C(=O)N[C@H](C)C(=O)N[C@@H](Cc2c[nH]c3ccccc23)C(=O)N[C@@H](Cc2ccccc2)C(=O)[C@@]2(C)CO2)Cc2ccccc21 | 1670 nM | 4780 nM | 2210 nM | 573 nM | > 25000 nM | 39 nM | 1360 nM | 0.75 µg/mL (≈ 1.21 µM) | – |
| COc1ccc(C[C@H](NC(=O)[C@@H](C)NC(=O)C2CCCCC2)C(=O)N[C@@H](Cc2ccccc2)C(=O)[C@@]2(C)CO2)cc1 | – | – | – | 141 nM | – | – | 118 nM | 12.1 µg/mL (≈ 21.5 µM) | – |

Source: ChEMBL document CHEMBL4411269, “Required Immunoproteasome Subunit Inhibition Profile for Anti-Inflammatory Efficacy and Clinical Candidate KZR-616 ((2 S,3 R)- N-(( S)-3-(Cyclopent-1-en-1-yl)-1-(( R)-2-methyloxiran-2-yl)-1-oxopropan-2-yl)-3-hydroxy-3-(4-methoxyphenyl)-2-(( S)-2-(2-morpholinoacetamido)propanamido)propenamide)” (J Med Chem, 2018)
